Experimental data from ChEMBL document CHEMBL1145555, “Combination of virtual screening and high throughput gene profiling for identification of novel liver X receptor modulators” (2008).
Calls of active or inactive are those of the source. The calls are words filed in the database; no cut-off is given here.

Assays:
THP-1 [1] = assay: Induction of SCD1 gene expression in human THP1 cells at 10 uM by array plate mRNA assay; type: functional
How it was run: (§1)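 Multiplex quantitative nuclease protection assay (ArrayPlate mRNA) of LXR-regulated genes, run at the same time as housekeeping genes. Compounds were tested at 10 µM alongside a negative control compound. CV% generally below 20%.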

THP-1 [2] = assay: Induction of ACTB gene expression in human THP1 cells at 10 uM by array plate mRNA assay; type: functional; how it was run: as §1
THP-1 [3] = assay: Induction of SREBP1c gene expression in human THP1 cells at 10 uM by array plate mRNA assay; type: functional; how it was run: as §1
THP-1 [4] = assay: Induction of TBP gene expression in human THP1 cells at 10 uM using by array plate mRNA assay; type: functional; how it was run: as §1
THP-1 [5] = assay: Induction of B2M gene expression in human THP1 cells at 10 uM by array plate mRNA assay; type: functional; how it was run: as §1
THP-1 [6] = assay: Induction of LXRalpha gene expression in human THP1 cells at 10 uM by array plate mRNA assay; type: functional; how it was run: as §1
THP-1 [7] = assay: Induction of ABCG1 gene expression in human THP1 cells at 10 uM by array plate mRNA assay; type: functional; how it was run: as §1
THP-1 [8] = assay: Induction of ABCA1 gene expression in human THP1 cells at 10 uM by array plate mRNA assay; type: functional; how it was run: as §1
THP-1 [9] = assay: Induction of IL6 gene expression in human THP1 cells at 10 uM by array plate mRNA assay; type: functional; how it was run: as §1
THP-1 [10] = assay: Induction of FASN gene expression in human THP1 cells at 10 uM by array plate mRNA assay; type: functional; how it was run: as §1
THP-1 [11] = assay: Induction of HDS11B1 gene expression in human THP1 cells at 10 uM using Array plate mRNA assay; type: functional; how it was run: as §1
THP-1 [12] = assay: Induction of NR1H2 gene expression in human THP1 cells at 10 uM by array plate mRNA assay; type: functional; how it was run: as §1
THP-1 [13] = assay: Induction of Cox2 gene expression in human THP1 cells at 10 uM by array plate mRNA assay; type: functional; how it was run: as §1
THP-1 [14] = assay: Induction of APOE gene expression in human THP1 cells at 10 uM by array plate mRNA assay; type: functional; how it was run: as §1
THP-1 [15] = assay: Induction of cholesterol efflux in human THP1 cells; type: functional, cell-based
How it was run: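 THP-1 cells differentiated to macrophages with 200 nM PMA for 30 h. Labelled 18 h with 0.6 µCi [1,2-3H]cholesterol plus 16 µg/mL acLDL and PMA. Treated with compound 6 h in serum-free medium with 2 mg/mL BSA, then 18 h more with 5 µg/mL apoA-I plus compound. Supernatant radioactivity expressed as fold over vehicle. Mean of triplicates, single experiment.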

[16] = molecular target: T1, Oxysterols receptor LXR-beta (Homo sapiens) (UniProt P55055); assay: Agonist activity at human LXRbeta by SRC1 cofactor recruitment assay; type: functional
T1 sequence (whole entry): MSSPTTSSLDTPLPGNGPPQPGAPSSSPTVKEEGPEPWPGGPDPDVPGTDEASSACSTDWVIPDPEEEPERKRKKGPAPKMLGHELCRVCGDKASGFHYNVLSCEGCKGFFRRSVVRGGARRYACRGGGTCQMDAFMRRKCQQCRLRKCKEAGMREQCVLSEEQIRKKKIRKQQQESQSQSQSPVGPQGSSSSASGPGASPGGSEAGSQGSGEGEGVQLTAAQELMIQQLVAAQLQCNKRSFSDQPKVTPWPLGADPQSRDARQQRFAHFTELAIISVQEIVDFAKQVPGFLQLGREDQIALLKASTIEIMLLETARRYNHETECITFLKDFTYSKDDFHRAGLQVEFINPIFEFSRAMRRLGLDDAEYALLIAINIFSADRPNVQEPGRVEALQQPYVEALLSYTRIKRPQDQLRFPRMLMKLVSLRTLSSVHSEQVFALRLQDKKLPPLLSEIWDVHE
How it was run: (§2)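 HTRF coactivator recruitment: His-tagged human LBD (LXRα 2 nM or LXRβ 1 nM) incubated with compound, 20 nM biotin-SRC1 peptide, 5 nM streptavidin-allophycocyanin and Eu-anti-His antibody (1 nM for α, 0.5 nM for β). Incubated 1 h at room temperature with shaking. EC50 taken from the 665/615 nm time-resolved fluorescence ratio.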

[17] = molecular target: T2, Oxysterols receptor LXR-alpha (Homo sapiens) (UniProt Q13133); assay: Agonist activity at human LXRalpha by SRC1 cofactor recruitment assay; type: functional; how it was run: as §2
T2 sequence (whole entry): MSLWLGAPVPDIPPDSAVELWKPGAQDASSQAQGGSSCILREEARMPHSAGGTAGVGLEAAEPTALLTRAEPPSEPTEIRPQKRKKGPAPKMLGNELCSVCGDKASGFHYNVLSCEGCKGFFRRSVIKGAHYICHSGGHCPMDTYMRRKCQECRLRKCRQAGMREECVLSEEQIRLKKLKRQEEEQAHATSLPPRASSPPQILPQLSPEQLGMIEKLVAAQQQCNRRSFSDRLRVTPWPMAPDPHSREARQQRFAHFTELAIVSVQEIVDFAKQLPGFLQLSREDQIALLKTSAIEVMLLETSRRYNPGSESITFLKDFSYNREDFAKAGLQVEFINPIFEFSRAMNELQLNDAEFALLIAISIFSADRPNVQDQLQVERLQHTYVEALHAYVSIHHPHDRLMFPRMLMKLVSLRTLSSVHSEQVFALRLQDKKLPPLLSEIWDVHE

HepG2 = assay: Induction of lipogenesis in human HepG2 cells after 24 hrs; type: functional, cell-based
How it was run: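 HepG2 cells pretreated with compound or vehicle for 24 h, then given 1 µCi [14C]glycerol for a further 48 h. Cellular triglycerides extracted, resolved by TLC and quantified by phosphorimaging. Reported as fold induction over vehicle. Mean of triplicates, single experiment.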

| SMILES | Activity (THP-1 [1]) | Activity (THP-1 [2]) | Activity (THP-1 [3]) | Activity (THP-1 [4]) | Activity (THP-1 [5]) | Activity (THP-1 [6]) | Activity (THP-1 [7]) | Activity (THP-1 [8]) | Activity (THP-1 [9]) | Activity (THP-1 [10]) | Activity (THP-1 [11]) | Activity (THP-1 [12]) | Activity (THP-1 [13]) | Activity (THP-1 [14]) | Activity (THP-1 [15]) | Activity [16] | Activity [17] | Activity (HepG2) |
| --- | --- | --- | --- | --- | --- | --- | --- | --- | --- | --- | --- | --- | --- | --- | --- | --- | --- | --- |
| C[C@H](CC[C@@H]1OC1(C)C)[C@H]1CC[C@H]2[C@@H]3CC=C4C[C@@H](O)CC[C@]4(C)[C@H]3CC[C@]12C [24(S),25-EPOXYCHOLESTEROL] | 1.17 | 0.9 | 2.05 | 0.99 | 1.25 | 3.41 | 9.91 | 5.59 | 0.82 | 0.89 | 0.79 | 1.09 | 1.35 | 2.61 |  |  |  |  |
| C[C@@H]1C2Cc3ccc(O)cc3[C@]1(C)CCCN2CCc1ccccc1 | 4.76 | 0.93 | 4.05 | 1.19 | 1.05 | 3.93 | 13.56 | 4.53 | 0.91 | 1.75 | 1.43 | 1.16 | 1.2 | 3.34 | Active | Active | Active | Active |
| O=C(O)Cc1cccc(OCCCN(Cc2cccc(C(F)(F)F)c2Cl)CC(c2ccccc2)c2ccccc2)c1 | 12.82 | 0.89 | 5.28 | 1.25 | 1.18 | 4.7 | 24.92 | 10.04 | 1.02 | 3.77 | 0.8 | 1.22 | 1.2 | 4.13 |  |  |  |  |
| O=S(=O)(c1ccccc1)N(CC(F)(F)F)c1ccc(C(O)(C(F)(F)F)C(F)(F)F)cc1 [T091317] | 8.16 | 0.93 | 4.09 | 1.05 | 1.17 | 4.56 | 15.05 | 5.9 | 1.78 | 2.59 | 1.26 | 1.17 | 0.93 | 4.2 |  |  |  |  |
